SMILES strings stand for the structures. In all, about 360,000 compounds went through this assay and about 1,100 (0.31%) were called active.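 Rule for the calls: active = activation above the run cutoff, the mean activation of all test compounds plus 3 SD (cut at about 18% in these data); inactive = the rest.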 What follows is part of a selection rich in actives, with near analogues and random picks from the rest.

58 compounds from PubChem BioAssay AID624038 (The Scripps Research Institute Molecular Screening Center, 2012) can be followed below.

Muscarinic acetylcholine receptor M5 (Homo sapiens), sequence (P08912 whole entry, looked up): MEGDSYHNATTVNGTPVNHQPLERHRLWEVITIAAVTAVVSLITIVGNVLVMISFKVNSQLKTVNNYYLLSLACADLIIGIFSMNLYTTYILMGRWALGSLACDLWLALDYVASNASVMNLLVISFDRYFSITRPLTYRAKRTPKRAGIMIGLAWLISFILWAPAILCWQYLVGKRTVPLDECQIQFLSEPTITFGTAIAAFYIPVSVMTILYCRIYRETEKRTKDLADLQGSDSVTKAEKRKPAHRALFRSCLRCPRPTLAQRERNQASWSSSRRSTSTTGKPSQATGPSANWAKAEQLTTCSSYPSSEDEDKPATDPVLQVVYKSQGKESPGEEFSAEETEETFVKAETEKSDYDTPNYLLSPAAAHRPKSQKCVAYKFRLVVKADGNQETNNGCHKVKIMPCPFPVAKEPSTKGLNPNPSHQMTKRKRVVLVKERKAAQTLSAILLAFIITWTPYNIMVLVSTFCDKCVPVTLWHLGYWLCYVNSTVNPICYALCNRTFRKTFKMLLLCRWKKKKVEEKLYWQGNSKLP

The assay has as its target Muscarinic acetylcholine receptor M5 (Homo sapiens) (UniProt P08912). Description: human M5 muscarinic receptor positive allosteric modulators, primary screen, CHO-K1 cells, Fluo-8 calcium fluorescence (AID 624038). As to conditions: CHO-K1 hM5, Fluo-8 calcium, ACh EC20 PAM; at 3 µM; stronger effect = higher value; 0% = ACh EC20, 100% = ACh EC100. An outline of the steps:
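Probe or stimulus: acetylcholine, EC20 level; Assay system: human M5 receptor in CHO-K1 cells; Schedule: compound preincubation 140 s before EC20 acetylcholine addition; Technique: intracellular calcium via Fluo-8 fluorescence; Dosing: single-point, 3 µM nominal; Read-out basis: percent activation from peak-over-basal fluorescence ratio, scaled EC20-to-EC100 acetylcholine; Repeats: one well per compound, no replicates.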
For `Cc1nc(Nc2ccccc2C)c2cnn(C)c2n1`, the activation was -2.69% (inactive).
For `O=C(O)c1n[nH]nc1-c1ccccc1`, the activation is 3.89% (inactive).
On to `CN(C(=O)COC(=O)c1cc(-c2ccco2)nc2ccccc12)C1CCS(=O)(=O)C1` (stereo not drawn), for which the activation was 2.3% (inactive).
On to `CN(C)c1ccc(NC(=S)N(CCc2ccccc2)C2CC(=O)N(c3c(Cl)cccc3Cl)C2=O)cc1` (stereo not drawn), for which the activation is 8.56% (inactive).
With `CC1(C)CC(=O)C(C=NCCN2CCN(C(=S)Nc3cccc(Cl)c3)CC2)=C(O)C1`, the activation was 0.98% (inactive).
To `Cc1ccc(C)c(OCc2cc(C(=O)N3CCN(c4cnccn4)CC3)no2)c1` belongs -8.08% (inactive).
Consider `O=C(COc1ccc(Cl)cc1)NCCS(=O)(=O)N1CCN(c2ccc(F)cc2)CC1`, for which the activation was -8.06% (inactive).
For `CCCc1nc(N2CCN(C)CC2)c2sc(=S)n(-c3ccccc3)c2n1`, the activation was -2.27% (inactive).
As to `CCCc1ccc(C(=O)[C@@H]2[C@@H](C(C)=O)N3c4ccc(F)cc4C=C[C@@H]3[C@@]23C(=O)Nc2ccccc23)cc1`, the activation is 25.3% (active).
On to `COCCNc1nc(N)c([N+](=O)[O-])c(NCCO)n1`, for which the activation was -6.19% (inactive).
As to `CC(C)(C)OC(=O)C[C@@H]1C/C=C\C[C@@H](CC(=O)N[C@H](CO)Cc2ccccc2)C(=O)NCCOC1=O`, the activation was -2.01% (inactive).
To `CCc1nc2ccc(C(=O)N3CCC(O)(Cc4ccccc4)CC3)cn2c1N(C)C(=O)Cc1ccccc1` belongs 1.27% (inactive); to `Cc1c(Cl)cccc1NC(=O)CC1SC(=NCC2CCCO2)NC1=O` (stereo not drawn), -3.09% (inactive); to `Cc1ccc2oc(=O)c3cnn(CC(=O)N4CCN(c5ccccn5)CC4)c3c2c1`, -15.1% (inactive).
As to `CC(C)Cn1cc(-c2cncc3nccn23)cn1`, the activation was -3.57% (inactive).
Turning to `COC(=O)c1ccc(CN2CCC(CO)(Cc3ccc(OC)cc3)CC2)cc1`, the activation is -13.3% (inactive).
On to `COc1ccc(CN(C(=O)c2cccs2)c2nccs2)cc1OC`, for which the activation was -13.5% (inactive).
In the case of `COc1cccc(N(CC(=O)N2CCc3ccccc3C2)S(C)(=O)=O)c1` it was -6.56% (inactive); in that of `CCN(CCn1cccn1)C(=O)CC1C(=O)NCCN1Cc1cccc(OC)c1OC` (stereo not drawn), -1.21% (inactive); in that of `CC(=O)NC(c1ccccc1)c1nc(-c2cccc(C(C)C)c2)cs1` (stereo not drawn), -1.15% (inactive).
In the case of `Cc1ccc(C(=O)OC2=CC(=O)CC(C)(C)C2)cc1` it was 0.4% (inactive); in that of `CCc1nnc(NS(=O)(=O)c2ccc(NC(=O)c3cccc(OC(F)(F)C(F)F)c3)cc2)s1`, 18.4% (active); in that of `C=CCN1C(=O)C(O)(CC(=O)c2ccccn2)c2ccccc21` (stereo not drawn), 0.57% (inactive).
Take `COc1ccc(NC(=O)CSc2nnc(-c3ccccc3F)n2C2CC2)cc1S(N)(=O)=O`: the activation is 4.72% (inactive).
Take `O=C(COC(=O)c1ccc(Cl)nc1)NCc1cccs1`: the activation is -12.7% (inactive).
Turning to `CN(C)Cc1c(C#N)c2ccccc2n1C`, the activation is 18.2% (active).
To `CCOC(=O)C1=C(C)OC(N)=C(C#N)C1c1cncc(-c2ccc(F)cc2)c1` (stereo not drawn) belongs -7.72% (inactive).
In the case of `CCc1ccc(NC(=O)C(=O)N/N=C(\C)CC(=O)NCCOC)cc1`, the activation is 3.15% (inactive).
With `CSc1ncc(Sc2ccccc2)c(C(=O)O)n1`, the activation was 23.2% (active).
`COc1cc(OC)c(NC(=O)C2CCCN2C(=O)OCc2ccccc2)cc1Cl` (stereo not drawn): the activation is 2.68% (inactive).
For the compound `O=C(CCN1C(=O)[C@@H]2Cc3ccccc3CN2C1=O)NCc1ccccc1`, the activation is 21.5% (active).
To `O=C(CCn1c(=O)oc2ccccc21)Nc1ccon1` belongs 3.01% (inactive).
Regarding `CC(C)Cn1c(=O)c2ccccc2n2c(CCC(=O)NCc3ccccn3)nnc12`, the activation is -4.54% (inactive).
`CCOC(=O)N1CCC(NC(=O)C(C)n2c3ccccc3c3cnn(C)c(=O)c32)CC1` (stereo not drawn): the activation was -5.66% (inactive).
With `COc1ccc(NC(=O)CS(=O)(=O)c2ccccc2)cc1`, the activation is 18.2% (active).
In the case of `O=C(NC1CCCCC1)C1CCC(CNS(=O)(=O)c2ccccc2)CC1` (stereo not drawn), the activation is -2.41% (inactive).
In the case of `O=C(NNS(=O)(=O)c1c(F)cc(F)c(Cl)c1F)C12CC3CC(CC(C3)C1)C2`, the activation is -0.38% (inactive).
Regarding `COc1cc(OC)cc(C(=O)NCC(=O)OCC(=O)NC(C)CCc2ccccc2)c1` (stereo not drawn), the activation is 21.1% (active).
Take `Oc1c(C(c2ccco2)N2CCC3(CC2)OCCO3)sc2ncnn12` (stereo not drawn): the activation is -1.05% (inactive).
Regarding `CC1CN(CCOc2ccccc2[N+](=O)[O-])CC(C)O1` (stereo not drawn), the activation is 8.76% (inactive).
As to `CN1CCN(S(=O)(=O)c2ccc(Nc3ccc(F)cc3)nc2)CC1`, the activation is 11.7% (inactive).
In the case of `O=C(O)c1ccc(COCC(F)(F)F)cc1` it was -0.76% (inactive); in that of `COc1ccc(C2=NN(C(=O)CSc3nnnn3C)C(c3ccco3)C2)cc1` (stereo not drawn), 8.48% (inactive); in that of `COc1ccccc1N(C)C(=O)c1cc(S(=O)(=O)N2CCc3ccccc32)cn1C`, -2.97% (inactive).
`CCOC(=O)c1c(NC(=O)c2cccs2)sc(C)c1C`: the activation is 27.8% (active).
To `O=C(NNS(=O)(=O)c1ccc(F)cc1)c1cnccn1` belongs -12.5% (inactive).
In the case of `CCCCSc1nnc(-c2ccc(C)cc2)o1`, the activation was 19.1% (active).
Regarding `CC(=O)Nc1ccc(S(=O)(=O)NCCc2ccccc2)cc1`, the activation is -2.74% (inactive).
As to `CC(=O)Nc1ccc(N2C(=O)CCC2=O)cc1C`, the activation is 30.9% (active).
To `C[C@H](NC(=O)c1[nH]cnc1C(=O)Nc1nccs1)c1ccccc1` belongs 6.95% (inactive); to `Cc1nn(Cc2ccccc2)c(C)c1NS(=O)(=O)c1ccccc1`, -9.59% (inactive).
Turning to `CCNC(=O)CC1C(=O)N(c2ccc(F)cc2)C(=O)N1Cc1cccs1` (stereo not drawn), the activation was -0.18% (inactive).
Consider `O=C(/C=C/c1c(F)cccc1Cl)Nc1nn[nH]n1`, for which the activation is -6.11% (inactive).
Take `Cc1cc(N/N=C\c2ccc(Br)cc2)nc(-n2nc(C)cc2C)n1`: the activation was 20.4% (active).
In the case of `CCCCCCN1CCN(C2CN(Cc3cn(CCCCCC)nn3)S(=O)(=O)C2)CC1` (stereo not drawn), the activation was 0.04% (inactive).
As to `Cc1nc2sc(C(c3ccco3)N3CCC4(CC3)OCCO4)c(O)n2n1` (stereo not drawn), the activation is 5.68% (inactive).
In the case of `COc1ccccc1C(=O)Nc1ccc(OCC(=O)N2CCCCC2)cc1` it was 1% (inactive).
To `CCSc1nc2sc3c(c2c(=O)n1-c1ccc(C)cc1)CCN(C)C3` belongs -1.06% (inactive).
